ChEMBL document CHEMBL1667766, “Synthesis of elastin based peptides conjugated to benzisoxazole as a new class of potent antimicrobials--A novel approach to enhance biocompatibility” (2011)
In brackets after ≈: the same amount, converted by molar mass. *1 amine or outer side, *2 acyl side, *3 side chain or, on linkers, in order; H or OH if unused. Where a SMILES comes first, the peptide text is derived from it. [ ]: non-standard residue; d: D form. The star is where a group is joined. X2 = CC(C)[C@H](N[*:1])C(=O)NC(=O)[*:2]; Boc = CC(C)(C)OC(=O)*; OcHex = C1CCC(O*)CC1

Tests used:
Type in all cases: functional
Escherichia coli [1] = experiment: Antimicrobial activity against Escherichia coli after 24 hrs by agar well diffusion method
Summary of the method: (§1)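 Bacteria grown in nutrient broth at 37 °C for 24 h, subcultured in 25 mL broth at room temperature, then spread on nutrient agar. Wells (6 mm cork borer) filled with 0.1 mL test solution in DMSO, prepared from a 1 mg/mL stock. Amoxicillin as reference, DMSO as negative control. Plates kept 24 h at 37 °C; inhibition zone measured in mm.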

Xanthomonas oryzae [2] = experiment: Antimicrobial activity against Xanthomonas oryzae after 24 hrs by agar well diffusion method
Klebsiella pneumoniae [3] = experiment: Antimicrobial activity against Klebsiella pneumoniae after 24 hrs by agar well diffusion method; summary of the method: as §1
Staphylococcus [4] = experiment: Antimicrobial activity against coagulase positive Staphylococcus after 24 hrs by agar well diffusion method; summary of the method: as §1
Aspergillus niger [5] = experiment: Antifungal activity against Aspergillus niger after 24 hrs by agar well diffusion method
Summary of the method: (§2)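 Fungi subcultured in 25 mL nutrient broth for one day to give inoculum, then spread on solidified Sabouraud agar. Wells punched with a 6 mm cork borer and filled with 0.1 mL test solution in DMSO, prepared from a 1 mg/mL stock. Bavistin as reference, DMSO as negative control. Read-out is inhibition zone diameter (mm).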

Aspergillus flavus [6] = experiment: Antifungal activity against Aspergillus flavus after 24 hrs by agar well diffusion method; summary of the method: as §2
Fusarium oxysporum [7] = experiment: Antifungal activity against Fusarium oxysporum after 24 hrs by agar well diffusion method; summary of the method: as §2
Escherichia coli [8] = experiment: Antimicrobial activity against Escherichia coli after 72 hrs by microdilution method
Xanthomonas oryzae [9] = experiment: Antimicrobial activity against Xanthomonas oryzae after 72 hrs by microdilution method
Klebsiella pneumoniae [10] = experiment: Antimicrobial activity against Klebsiella pneumoniae after 72 hrs by microdilution method
Staphylococcus [11] = experiment: Antimicrobial activity against coagulase positive Staphylococcus after 72 hrs by microdilution method
Aspergillus niger [12] = experiment: Antifungal activity against Aspergillus niger after 72 hrs by microdilution method
Aspergillus flavus [13] = experiment: Antifungal activity against Aspergillus flavus after 72 hrs by microdilution method
Fusarium oxysporum [14] = experiment: Antifungal activity against Fusarium oxysporum after 72 hrs by microdilution method

Compound	inhibition zone (IZ) (Escherichia coli [1]) [mm]	inhibition zone (IZ) (Xanthomonas oryzae [2]) [mm]	inhibition zone (IZ) (Klebsiella pneumoniae [3]) [mm]	inhibition zone (IZ) (Staphylococcus [4]) [mm]	inhibition zone (IZ) (Aspergillus niger [5]) [mm]	inhibition zone (IZ) (Aspergillus flavus [6]) [mm]	inhibition zone (IZ) (Fusarium oxysporum [7]) [mm]	MIC (Escherichia coli [8]) [µg/mL]	MIC (Xanthomonas oryzae [9]) [µg/mL]	MIC (Klebsiella pneumoniae [10]) [µg/mL]	MIC (Staphylococcus [11]) [µg/mL]	MIC (Aspergillus niger [12]) [µg/mL]	MIC (Aspergillus flavus [13]) [µg/mL]	MIC (Fusarium oxysporum [14]) [µg/mL]
N[C@@H](Cc1ccccc1)C(=O)N1CCC(c2noc3cc(F)ccc23)CC1.O=C(O)C(F)(F)F	14	11	10	9	16	11	14	20	15	16	18	18	22	21
C[C@H](NC(=O)CNC(=O)CNC(=O)OC(C)(C)C)C(=O)N1CCC[C@H]1C(=O)O (Boc-GGAP-OH)								> 50	> 50	> 50	> 50	> 50	> 50	> 50
CC[C@@H](C)[C@H](NC(=O)CNC(=O)CNC(=O)OC(C)(C)C)C(=O)N1CCC[C@H]1C(=O)O								> 50	> 50	> 50	> 50	> 50	> 50	> 50
CC(C)[C@H](NC(=O)CNC(=O)[C@@H]1CCCN1C(=O)[C@H](Cc1ccccc1)NC(=O)CNC(=O)[C@H](Cc1ccccc1)NC(=O)CNC(=O)[C@@H]1CCCN1C(=O)[C@H](Cc1ccccc1)NC(=O)CNC(=O)[C@@H](NC(=O)CNC(=O)[C@@H]1CCCN1C(=O)[C@@H](NC(=O)NC(=O)[C@@H](NC(=O)CNC(=O)[C@@H]1CCCN1C(=O)[C@H](Cc1ccccc1)NC(=O)CNC(=O)[C@H](CCC(=O)OC1CCCCC1)NC(=O)CNC(=O)OC(C)(C)C)C(C)C)C(C)C)C(C)C)C(=O)NCC(=O)N[C@H](C(=O)N1CCC[C@H]1C(=O)NCC(=O)N[C@H](C(=O)NCC(=O)N[C@@H](Cc1ccccc1)C(=O)N1CCC[C@H]1C(=O)O)C(C)C)C(C)C (Boc-GE(OcHex)GFPG[X2]VPGVGFPGFGFPGVGVPGVGFP-OH)								> 50	> 50	> 50	> 50	> 50	> 50	> 50
CC(C)(C)OC(=O)N[C@@H](Cc1c[nH]c2ccccc12)C(=O)O								> 50	> 50	> 50	> 50	> 50	> 50	> 50
CC(C)(C)OC(=O)N[C@@H](Cc1ccccc1)C(=O)O								> 50	> 50	> 50	> 50	> 50	> 50	> 50
CC1(C)S[C@@H]2[C@H](NC(=O)[C@H](N)c3ccc(O)cc3)C(=O)N2[C@H]1C(=O)O [AMOXICILLIN]	11	8	8	7				24 (≈ 65.7 µM)	18 (≈ 49.3 µM)	20 (≈ 54.7 µM)	23 (≈ 62.9 µM)			
CC(C)(C)OC(=O)NCC(=O)N[C@@H](Cc1ccccc1)C(=O)NCC(=O)N[C@@H](Cc1ccccc1)C(=O)N1CCC[C@H]1C(=O)O (Boc-GFGFP-OH)								> 50	> 50	> 50	> 50	> 50	> 50	> 50
CC(C)[C@H](NC(=O)CNC(=O)OC(C)(C)C)C(=O)NCC(=O)N[C@H](C(=O)N1CCC[C@H]1C(=O)O)C(C)C (Boc-GVGVP-OH)								> 50	> 50	> 50	> 50	> 50	> 50	> 50
